Activity calls are given as the source filed them. The calls are words filed in the database; no cut-off is given here.
Assays:
[1] = molecular target: Rho-associated protein kinase (Homo sapiens, UniProt O75116+Q13464); experiment: Inhibition of ROCK1/2 in human HeLa cells lysate pre incubated for 15 mins followed by ATP acyl phosphate probe addition and measured after 10 mins by LC-MS/MS analysis; type: subcellular
A549 = experiment: Antitumor activity against human A549 cells xenografted in NOD/SCID mouse assessed as reduction in BMK activation at 50 mg/kg, ip administered twice a day for 2 days by Western blot analysis; type: functional, organism-based; details: time 2.0 day
Method in brief: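 A549 cells (1×10^6, in DMEM) were injected s.c. into the right flank of 6-week-old Nod/Scid mice. On day 21, mice received 50 mg/kg twice daily or carrier; 2 per group. After 2 days, tumors were homogenized in E1A buffer. Western blot read BMK1 activation (mobility shift) and p21, quantified by densitometry normalized to GAPDH.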

[2] = molecular target: Glycogen synthase kinase-3 beta (Homo sapiens, UniProt P49841); experiment: Inhibition of GSK3B isoform 2 in human HeLa cells lysate at 50 uM pre incubated for 15 mins followed by ADP acyl phosphate probe addition and measured after 10 mins by LC-MS/MS analysis relative to control; type: subcellular; details: time 25.0 min
Chain of Glycogen synthase kinase-3 beta (P49841 whole entry, looked up, canonical isoform): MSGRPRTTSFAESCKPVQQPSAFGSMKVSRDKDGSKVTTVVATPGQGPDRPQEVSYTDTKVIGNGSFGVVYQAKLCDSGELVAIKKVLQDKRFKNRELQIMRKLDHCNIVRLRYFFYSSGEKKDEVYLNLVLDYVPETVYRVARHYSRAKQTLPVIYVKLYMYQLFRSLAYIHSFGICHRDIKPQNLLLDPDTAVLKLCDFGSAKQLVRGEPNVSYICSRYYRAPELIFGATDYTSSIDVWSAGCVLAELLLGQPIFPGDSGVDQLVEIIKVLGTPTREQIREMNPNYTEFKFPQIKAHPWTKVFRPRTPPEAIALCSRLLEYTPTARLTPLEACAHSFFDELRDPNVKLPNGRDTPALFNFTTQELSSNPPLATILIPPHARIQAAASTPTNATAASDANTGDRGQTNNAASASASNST

[3] = molecular target: Ribosomal protein S6 kinase beta-1 (Homo sapiens, UniProt P23443); experiment: Inhibition of P70S6K in human HeLa cells lysate at 10 uM pre incubated for 15 mins followed by ATP acyl phosphate probe addition and measured after 10 mins by LC-MS/MS analysis relative to control; type: subcellular; details: time 25.0 min
Chain of Ribosomal protein S6 kinase beta-1 (P23443 whole entry, looked up): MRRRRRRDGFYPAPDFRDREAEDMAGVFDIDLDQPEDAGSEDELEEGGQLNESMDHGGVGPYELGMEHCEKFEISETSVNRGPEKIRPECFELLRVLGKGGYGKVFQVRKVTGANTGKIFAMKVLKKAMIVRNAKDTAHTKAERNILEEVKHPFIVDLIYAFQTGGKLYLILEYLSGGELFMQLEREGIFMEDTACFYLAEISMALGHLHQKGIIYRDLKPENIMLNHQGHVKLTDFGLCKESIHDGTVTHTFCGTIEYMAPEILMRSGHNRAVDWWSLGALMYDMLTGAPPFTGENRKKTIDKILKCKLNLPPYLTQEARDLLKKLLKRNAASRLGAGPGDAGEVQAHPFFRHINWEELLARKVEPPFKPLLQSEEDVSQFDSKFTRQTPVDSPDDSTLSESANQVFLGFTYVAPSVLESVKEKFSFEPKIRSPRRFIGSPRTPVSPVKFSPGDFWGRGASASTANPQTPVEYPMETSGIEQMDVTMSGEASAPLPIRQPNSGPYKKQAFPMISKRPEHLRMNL

[4] = molecular target: T1, Serine/threonine-protein kinase ULK3 (Homo sapiens) (UniProt Q6PHR2); experiment: Inhibition of ULK3 in human HeLa cells lysate at 2 uM pre incubated for 15 mins followed by ADP acyl phosphate probe addition and measured after 10 mins by LC-MS/MS analysis relative to control; type: subcellular; details: time 25.0 min
T1 sequence (whole entry): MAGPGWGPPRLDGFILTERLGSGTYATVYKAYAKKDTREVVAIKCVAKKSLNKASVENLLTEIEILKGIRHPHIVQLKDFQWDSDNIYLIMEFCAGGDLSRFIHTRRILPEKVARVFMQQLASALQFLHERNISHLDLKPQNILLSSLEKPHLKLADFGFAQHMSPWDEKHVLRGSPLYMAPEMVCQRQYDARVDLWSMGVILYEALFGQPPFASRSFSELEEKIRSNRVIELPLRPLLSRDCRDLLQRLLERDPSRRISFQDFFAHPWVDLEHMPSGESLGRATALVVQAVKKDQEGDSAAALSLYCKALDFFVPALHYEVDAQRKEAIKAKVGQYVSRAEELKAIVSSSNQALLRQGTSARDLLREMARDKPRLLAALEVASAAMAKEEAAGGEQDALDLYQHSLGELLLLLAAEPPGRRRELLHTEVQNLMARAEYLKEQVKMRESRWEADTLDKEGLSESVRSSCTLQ

[5] = molecular target: T2, Phosphatidylinositol 5-phosphate 4-kinase type-2 alpha (Homo sapiens, UniProt P48426); experiment: Inhibition of PIP5K2A LIP1 site in human HeLa cells lysate pre incubated for 15 mins followed by ADP acyl phosphate probe addition and measured after 10 mins by LC-MS/MS analysis; type: subcellular
T2 sequence (P48426 whole entry): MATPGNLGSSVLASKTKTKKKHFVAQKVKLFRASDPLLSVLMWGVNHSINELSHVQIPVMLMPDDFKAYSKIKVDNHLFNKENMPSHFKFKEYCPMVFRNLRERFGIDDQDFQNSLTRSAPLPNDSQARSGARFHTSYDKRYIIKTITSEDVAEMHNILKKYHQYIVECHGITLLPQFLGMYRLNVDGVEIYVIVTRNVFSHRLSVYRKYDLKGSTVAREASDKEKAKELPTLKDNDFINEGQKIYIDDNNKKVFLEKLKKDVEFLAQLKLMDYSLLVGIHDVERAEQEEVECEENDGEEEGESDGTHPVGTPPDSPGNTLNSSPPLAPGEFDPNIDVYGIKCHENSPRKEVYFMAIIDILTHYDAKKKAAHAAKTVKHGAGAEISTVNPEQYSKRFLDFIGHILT

[6] = Inhibition of CDK5/PRKX/PRKY in human HeLa cells lysate at 50 uM pre incubated for 15 mins followed by ADP acyl phosphate probe addition and measured after 10 mins by LC-MS/MS analysis relative to control; details: 25 min, condition cancer
Method in brief: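 KiNativ profiling in HeLa lysate (5 mg/mL total protein). Lysate incubated 15 min with inhibitor at 50, 10, 2, 0.8 or 0 μM. ATP or ADP acylphosphate probe then added (5 μM final) and reacted 10 min. Reaction stopped with urea and analysed by targeted MS, using up to four fragment ions per kinase peptide-probe conjugate. % inhibition taken against untreated lysate. Run in duplicate.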

[7] = molecular target: Serine/threonine-protein kinase Aurora (Homo sapiens, UniProt Q96GD4+Q9UQB9+O14965); experiment: Inhibition of AurA/AurB/AurC in human HeLa cells lysate at 10 uM pre incubated for 15 mins followed by ATP acyl phosphate probe addition and measured after 10 mins by LC-MS/MS analysis relative to control; type: subcellular; details: time 25.0 min
Chain of Serine/threonine-protein kinase Aurora (O14965 whole entry, looked up, the tested form may be a part): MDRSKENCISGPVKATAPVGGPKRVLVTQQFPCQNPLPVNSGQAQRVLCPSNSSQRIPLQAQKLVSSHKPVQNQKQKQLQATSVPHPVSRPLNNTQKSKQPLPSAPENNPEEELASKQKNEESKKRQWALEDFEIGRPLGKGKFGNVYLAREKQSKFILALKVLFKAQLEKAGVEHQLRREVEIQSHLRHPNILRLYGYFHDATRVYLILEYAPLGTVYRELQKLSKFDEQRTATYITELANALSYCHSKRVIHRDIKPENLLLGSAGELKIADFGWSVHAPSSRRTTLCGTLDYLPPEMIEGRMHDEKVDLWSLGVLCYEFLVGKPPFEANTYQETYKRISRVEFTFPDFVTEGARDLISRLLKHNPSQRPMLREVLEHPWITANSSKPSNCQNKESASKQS
Chain of Serine/threonine-protein kinase Aurora (Q96GD4 whole entry, looked up, the tested form may be a part): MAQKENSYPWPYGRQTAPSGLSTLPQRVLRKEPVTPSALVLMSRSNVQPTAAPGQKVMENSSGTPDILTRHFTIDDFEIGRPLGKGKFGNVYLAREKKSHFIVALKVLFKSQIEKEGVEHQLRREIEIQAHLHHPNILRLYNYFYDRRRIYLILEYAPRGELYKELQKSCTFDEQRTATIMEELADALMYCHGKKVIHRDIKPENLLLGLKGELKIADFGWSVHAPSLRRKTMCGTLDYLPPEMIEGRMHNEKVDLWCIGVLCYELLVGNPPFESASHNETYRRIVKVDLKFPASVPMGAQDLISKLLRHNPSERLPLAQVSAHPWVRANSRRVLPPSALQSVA
Chain of Serine/threonine-protein kinase Aurora (Q9UQB9 whole entry, looked up, the tested form may be a part): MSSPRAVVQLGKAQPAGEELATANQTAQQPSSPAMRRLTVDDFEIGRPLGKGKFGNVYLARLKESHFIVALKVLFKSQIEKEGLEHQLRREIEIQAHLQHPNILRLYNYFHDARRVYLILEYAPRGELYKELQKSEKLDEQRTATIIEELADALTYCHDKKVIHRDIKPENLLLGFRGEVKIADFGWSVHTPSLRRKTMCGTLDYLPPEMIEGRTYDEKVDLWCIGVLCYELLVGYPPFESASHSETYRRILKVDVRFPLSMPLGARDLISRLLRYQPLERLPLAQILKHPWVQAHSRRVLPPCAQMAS
Method in brief: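 KiNativ-type profiling in HeLa lysate (5 mg/mL total protein). Lysate preincubated 15 min with inhibitor at 50, 10, 2, 0.8 or 0 μM, then ATP or ADP acylphosphate probe added (5 μM final) for 10 min. Reaction stopped with urea and analysed by targeted MS, using up to four fragment ions per kinase peptide-probe conjugate. % inhibition calculated against untreated lysate. Duplicate reactions.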

CCOc1cc(N2CCC(O)CC2)ccc1Nc1ncc2c(n1)N(C)c1ccccc1C(=O)N2C
IC50 [1]: > 50 µM | Activity (A549): Active | inhibition [2]: 5.1% | inhibition [3]: -9.6% | inhibition [4]: 18.8% | IC50 [5]: > 50 µM | inhibition at 50 µM [6]: -10% | inhibition [7]: -7.7%
